# Measured values published in ChEMBL document CHEMBL1681784, “Development of sulfonamide AKT PH domain inhibitors” (Bioorg Med Chem, 2011).
# Active and inactive are the calls of the source. The calls are words filed in the database; no cut-off is given here.
# Test system: BXPC-3
# Assay: Inhibition of AKT phosphorylation at serine 473 residue in human BxPC3 cells at 10 uM after 4 hrs by ELISA
# Format: cell-based
# Outline: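 BxPC3 cells kept in DMEM with 10% heat-inactivated FBS and 4.5 g/L glucose under 5% CO2, mycoplasma-free. Compound made fresh as a 10 mM DMSO stock and dosed at 10 μM final into the medium for 4 h. Equal amounts of lysate run on an MSD pSer473-AKT/total AKT plate; read-out is the pAKT/AKT ratio.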
row,SMILES,inhibition
1,CCCCCCCCCCCCc1ccccc1S(=O)(=O)Nc1nncs1,inactive
2,CCCCCCCCCCCCc1ccc(S(=O)(=O)Nc2ccccc2)cc1,inactive
3,CCCCCCCCCCCCc1cccc(S(=O)(=O)Nc2nncs2)c1,inactive

# Test system: BXPC-3
# Assay: Cytotoxicity against human BxPC3 cells by MTT assay
# Format: functional, cell-based
row,SMILES,IC50
1,CC(=O)Nc1ccc(S(=O)(=O)Nc2nnc(S(N)(=O)=O)s2)cc1,> 300 µM
2,CCCCCCCCCCCCc1ccccc1S(=O)(=O)Nc1nncs1,74 µM
3,Nc1ccc(S(=O)(=O)Nc2nnc(S(N)(=O)=O)s2)cc1,> 300 µM
4,CCCCc1ccc(S(=O)(=O)Nc2nncs2)cc1,> 300 µM
5,CCc1nnc(NS(=O)(=O)c2ccc(NC(C)=O)cc2)s1,> 300 µM
6,CCCCCCCCCC(=O)Nc1ccc(S(=O)(=O)Nc2nnc(CC(=O)OCC)s2)cc1,170 µM
7,CC(=O)Nc1ccc(S(=O)(=O)Nc2nnc(C(C)(C)C)s2)cc1,> 300 µM
8,CCCCCCCCCC(=O)Nc1ccc(S(=O)(=O)Nc2nnc(CC)s2)cc1,146 µM
9,CCOC(=O)c1nnc(NS(=O)(=O)c2ccc(NC(C)=O)cc2)s1,> 300 µM
10,CCCCCCCCCC(=O)Nc1ccc(S(=O)(=O)Nc2nnc(CO)s2)cc1,189 µM
11,CCCCCCCCCC(=O)Nc1ccc(S(=O)(=O)Nc2nnc(CC(=O)O)s2)cc1,> 300 µM
12,CC(=O)Nc1ccc(S(=O)(=O)Nc2nnc(CC(=O)O)s2)cc1,> 300 µM
13,CCCCCCCCCC(=O)Nc1ccc(S(=O)(=O)Nc2nnc(C(=O)OCC)s2)cc1,117 µM
14,CCc1nnc(NS(=O)(=O)c2ccc(N)cc2)s1 [SULFAETHIDOLE],> 300 µM
15,CCCCCCCCCCCCc1ccc(S(=O)(=O)Nc2nnc(CC(=O)O)s2)cc1,117 µM
16,CCCCCCCCCCCCc1ccc(S(=O)(=O)Nc2ccccc2)cc1,38 µM
17,CC(=O)Nc1ccc(S(=O)(=O)Nc2nnc(CO)s2)cc1,> 300 µM
18,Nc1ccc(S(=O)(=O)Nc2nnc(CC(=O)O)s2)cc1,> 300 µM

row,SMILES,IC50
1,O=S(=O)(Nc1nnc(CO)s1)c1ccc(-c2ccccc2)cc1,> 300 µM
2,Nc1ccc(S(=O)(=O)Nc2nncs2)cc1,> 300 µM
3,CCCCCCCCCC(=O)Nc1ccc(S(=O)(=O)Nc2nnc(S(N)(=O)=O)s2)cc1,> 300 µM
4,CCOC(=O)Cc1nnc(NS(=O)(=O)c2ccc(NC(C)=O)cc2)s1,176 µM
5,CCCCCCCCCCCCc1ccc(S(=O)(=O)Nc2nnc(C)s2)cc1,51 µM
6,CC(C)(C)c1nnc(NS(=O)(=O)c2ccc(N)cc2)s1 [GLYBUTHIAZOL],> 300 µM
7,Cc1nnc(NS(=O)(=O)c2ccc(N)cc2)s1 [SULFAMETHIZOLE],> 300 µM
8,CCCCCCCCCC(=O)Nc1ccc(S(=O)(=O)Nc2nncs2)cc1,180 µM
9,COCCOCCOCC(=O)Nc1ccc(S(=O)(=O)Nc2nncs2)cc1,> 300 µM
10,CCCCCCCCCC(=O)Nc1ccc(S(=O)(=O)Nc2nnc(C(C)(C)C)s2)cc1,> 300 µM
11,CCCCCCc1ccc(S(=O)(=O)Nc2nncs2)cc1,266 µM
12,CC(=O)Nc1ccc(S(=O)(=O)Nc2nnc(C)s2)cc1,> 300 µM
13,O=S(=O)(Nc1nncs1)c1ccc(-c2ccccc2)cc1,> 300 µM
14,Nc1ccc(S(=O)(=O)Nc2nnc(CO)s2)cc1,> 300 µM
15,CCCCCCCCCCCCc1cccc(S(=O)(=O)Nc2nncs2)c1,71 µM
16,CCCCCCCCCC(=O)Nc1ccc(S(=O)(=O)Nc2nnc(C)s2)cc1,149 µM
17,CC(=O)Nc1ccc(S(=O)(=O)Nc2nncs2)cc1,> 300 µM
